ChEMBL document CHEMBL3785055, “Arginine-linked neomycin B dimers: synthesis, rRNA binding, and resistance enzyme activity” (Medchemcomm, 2016)
In brackets after ≈: the same amount, converted by molar mass. Activity calls are given as the source filed them. The calls are words filed in the database; no cut-off is given here.

How the values were obtained:
[1] = Selectivity factor, ratio of IC50 for human rRNA A-site to IC50 for Escherichia coli rRNA A-site
Outline: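 Ratio from F-NEO displacement titrations, 0.002–2.0 μM compound against 0.1 μM F-NEO:A-site complex (485/535 nm). Measured IC50 stands in for the unmeasurable competition constants in Kd(human)/Kd(E. coli) = 5.75 × K(E. coli)/K(human). Buffer 10 mM HEPES, 50 mM NaCl, 0.4 mM EDTA, pH 7.0.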

Bacillus cereus = test: Antibacterial activity against Bacillus cereus ATCC 11778 after 16 to 20 hrs by MTT assay; type: functional
Outline: (§1)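 Strains grown in LB 24 h at 37 °C, 250 rpm; overnight culture diluted 1:1000, grown 4 h, diluted 1:1000 again and added to microplates. Incubation 16–20 h at 37 °C; growth read visually and with MTT (1 mg/mL).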

[2] = tested on: Staphylococcus epidermidis; test: Antibacterial activity against Staphylococcus epidermidis ATCC 12228 after 16 to 20 hrs by MTT assay; type: functional; outline: as §1
[3] = Displacement of F-NEO from Escherichia coli rRNA A-site by fluorescence assay
Staphylococcus aureus [4] = test: Antibacterial activity against Staphylococcus aureus ATCC 25923 after 16 to 20 hrs by MTT assay; type: functional; outline: as §1
[5] = Displacement of F-NEO from human rRNA A-site by fluorescence assay
[6] = Activity at APH(3')-1a (unknown origin) at 100 uM in presence of […] by […] relative to NEO
[7] = tested on: Mycobacterium tuberculosis; test: Activity at Mycobacterium tuberculosis AAC(2')-1c at 100 uM in presence of AcCoA by Ellmans method relative to NEO
Outline: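 N-acetylation by AAC(2')-Ic (0.125 μM enzyme) of 100 μM compound with 150 μM AcCoA and 2 mM DTNB in 100 mM buffer, 25 °C. Thiol release followed at 412 nm (ε = 14,150 M⁻¹cm⁻¹). Rates normalized to neomycin B, triplicate.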

Staphylococcus aureus [8] = test: Activity at Staphylococcus aureus AAC(6')-1e/APH(2'')-1a in presence of AcCoA by Ellmans method relative to NEO
Staphylococcus aureus [9] = test: Activity at Staphylococcus aureus APH(2'')-1a at 100 uM in presence of […] by […] relative to NEO
[10] = Activity at Eis (unknown origin) at 100 uM in presence of AcCoA by Ellmans method relative to NEO
Outline: (§2)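 Acetylation followed by Ellman's method at 412 nm, 2 mM DTNB, 100 μM compound, 25 °C, triplicate, rates normalized to NEO. AcCoA 500 μM for Eis, 150 μM for AAC(3)-IV; enzyme 0.5 μM for Eis, 0.125 μM for AAC(3)-IV; 50 mM buffer.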

Escherichia coli = test: Activity at Escherichia coli AAC(3)-4 at 100 uM in presence of AcCoA by Ellmans method relative to NEO; outline: as §2

SMILES | Ratio IC50 [1] | MIC (Bacillus cereus) | MIC [2] | IC50 [3] | MIC (Staphylococcus aureus [4]) | IC50 [5] | Activity [6] | Activity [7] | Activity (Staphylococcus aureus [8]) | Activity (Staphylococcus aureus [9]) | Activity [10] | Activity (Escherichia coli)
NCC1O[C@H](O[C@H]2[C@@H](O)[C@H](O[C@H]3[C@H](O)[C@@H](N)C[C@@H](N)[C@@H]3O[C@H]3O[C@H](CN)[C@@H](O)[C@H](O)[C@H]3N)O[C@@H]2CO)[C@H](N)[C@@H](O)[C@@H]1O (some centres undefined) | 5 | ≤ 0.1 µM | 0.2 µM (≈ 0.123 µg/mL) | 87 µM | 0.2 µM (≈ 0.123 µg/mL) | 76 µM | – | – | – | – | – | –
N=C(N)NCCC[C@H](NC(=O)CCCCCCCNC(=O)c1cc(-c2cn(C[C@@H]3O[C@H](O[C@H]4[C@H](O)[C@@H](N)C[C@@H](N)[C@@H]4O[C@H]4O[C@H](CN)[C@@H](O)[C@H](O)[C@H]4N)[C@@H](O)[C@H]3O[C@H]3O[C@@H](CN)[C@@H](O)[C@H](O)[C@H]3N)nn2)cc(-c2cn(C[C@H]3O[C@@H](O[C@@H]4[C@@H](O)[C@H](N)C[C@H](N)[C@H]4O[C@@H]4O[C@@H](CN)[C@H](O)[C@@H](O)[C@@H]4N)[C@H](O)[C@@H]3O[C@@H]3O[C@H](CN)[C@H](O)[C@@H](O)[C@@H]3N)nn2)c1)C(N)=O (stereo in doubt) | 5.2 | 3 µM (≈ 5.24 µg/mL) | 25 µM (≈ 43.6 µg/mL) | 48 µM | > 50 µM | 43 µM | inactive | inactive | inactive | inactive | inactive | –
N=C(N)NCCC[C@H](NC(=O)CCCCCCCCNC(=O)c1cc(-c2cn(C[C@@H]3O[C@H](O[C@H]4[C@H](O)[C@@H](N)C[C@@H](N)[C@@H]4O[C@H]4O[C@H](CN)[C@@H](O)[C@H](O)[C@H]4N)[C@@H](O)[C@H]3O[C@H]3O[C@@H](CN)[C@@H](O)[C@H](O)[C@H]3N)nn2)cc(-c2cn(C[C@H]3O[C@@H](O[C@@H]4[C@@H](O)[C@H](N)C[C@H](N)[C@H]4O[C@@H]4O[C@@H](CN)[C@H](O)[C@@H](O)[C@@H]4N)[C@H](O)[C@@H]3O[C@@H]3O[C@H](CN)[C@H](O)[C@@H](O)[C@@H]3N)nn2)c1)C(N)=O (stereo in doubt) | 5.9 | 3 µM (≈ 5.28 µg/mL) | 50 µM (≈ 88 µg/mL) | 60 µM | > 50 µM | 62 µM | inactive | inactive | inactive | inactive | inactive | –
N=C(N)NCCC[C@H](NC(=O)CNC(=O)c1cc(-c2cn(C[C@H]3O[C@@H](O[C@@H]4[C@@H](O)[C@H](N)C[C@H](N)[C@H]4O[C@H]4O[C@H](CN)[C@@H](O)[C@H](O)[C@H]4N)[C@H](O)[C@@H]3O[C@H]3O[C@@H](CN)[C@@H](O)[C@H](O)[C@H]3N)nn2)cc(-c2cn(C[C@H]3O[C@@H](O[C@H]4[C@H](O)[C@@H](N)C[C@@H](N)[C@@H]4O[C@@H]4O[C@@H](CN)[C@H](O)[C@@H](O)[C@@H]4N)[C@H](O)[C@@H]3O[C@H]3O[C@@H](CN)[C@@H](O)[C@H](O)[C@H]3N)nn2)c1)C(N)=O (stereo in doubt) | 5.3 | 1.6 µM (≈ 2.66 µg/mL) | > 50 µM | 62 µM | 50 µM (≈ 83.1 µg/mL) | 58 µM | inactive | inactive | inactive | inactive | inactive | Active
N=C(N)NCCC[C@H](NC(=O)CCCCNC(=O)c1cc(-c2cn(C[C@@H]3O[C@H](O[C@H]4[C@H](O)[C@@H](N)C[C@@H](N)[C@@H]4O[C@H]4O[C@H](CN)[C@@H](O)[C@H](O)[C@H]4N)[C@@H](O)[C@H]3O[C@H]3O[C@@H](CN)[C@@H](O)[C@H](O)[C@H]3N)nn2)cc(-c2cn(C[C@H]3O[C@@H](O[C@@H]4[C@@H](O)[C@H](N)C[C@H](N)[C@H]4O[C@@H]4O[C@@H](CN)[C@H](O)[C@@H](O)[C@@H]4N)[C@H](O)[C@@H]3O[C@@H]3O[C@H](CN)[C@H](O)[C@@H](O)[C@@H]3N)nn2)c1)C(N)=O (stereo in doubt) | 7.4 | 3 µM (≈ 5.11 µg/mL) | > 50 µM | 52 µM | > 50 µM | 70 µM | inactive | inactive | inactive | inactive | inactive | Active
N=C(N)NCCC[C@H](NC(=O)CCNC(=O)c1cc(-c2cn(C[C@@H]3O[C@H](O[C@H]4[C@H](O)[C@@H](N)C[C@@H](N)[C@@H]4O[C@H]4O[C@H](CN)[C@@H](O)[C@H](O)[C@H]4N)[C@@H](O)[C@H]3O[C@H]3O[C@@H](CN)[C@@H](O)[C@H](O)[C@H]3N)nn2)cc(-c2cn(C[C@H]3O[C@@H](O[C@@H]4[C@@H](O)[C@H](N)C[C@H](N)[C@H]4O[C@@H]4O[C@@H](CN)[C@H](O)[C@@H](O)[C@@H]4N)[C@H](O)[C@@H]3O[C@@H]3O[C@H](CN)[C@H](O)[C@@H](O)[C@@H]3N)nn2)c1)C(N)=O (stereo in doubt) | 4.7 | 0.8 µM (≈ 1.34 µg/mL) | 50 µM (≈ 83.8 µg/mL) | 70 µM | 50 µM (≈ 83.8 µg/mL) | 58 µM | inactive | inactive | inactive | inactive | inactive | Active
N=C(N)NCCC[C@H](NC(=O)CCCCCNC(=O)c1cc(-c2cn(C[C@@H]3O[C@H](O[C@H]4[C@H](O)[C@@H](N)C[C@@H](N)[C@@H]4O[C@H]4O[C@H](CN)[C@@H](O)[C@H](O)[C@H]4N)[C@@H](O)[C@H]3O[C@H]3O[C@@H](CN)[C@@H](O)[C@H](O)[C@H]3N)nn2)cc(-c2cn(C[C@H]3O[C@@H](O[C@@H]4[C@@H](O)[C@H](N)C[C@H](N)[C@H]4O[C@@H]4O[C@@H](CN)[C@H](O)[C@@H](O)[C@@H]4N)[C@H](O)[C@@H]3O[C@@H]3O[C@H](CN)[C@H](O)[C@@H](O)[C@@H]3N)nn2)c1)C(N)=O (stereo in doubt) | 7.2 | 1.6 µM (≈ 2.75 µg/mL) | > 50 µM | 54 µM | > 50 µM | 68 µM | inactive | inactive | inactive | inactive | inactive | Active
N=C(N)NCCC[C@H](NC(=O)CCCCCCNC(=O)c1cc(-c2cn(C[C@@H]3O[C@H](O[C@H]4[C@H](O)[C@@H](N)C[C@@H](N)[C@@H]4O[C@H]4O[C@H](CN)[C@@H](O)[C@H](O)[C@H]4N)[C@@H](O)[C@H]3O[C@H]3O[C@@H](CN)[C@@H](O)[C@H](O)[C@H]3N)nn2)cc(-c2cn(C[C@H]3O[C@@H](O[C@@H]4[C@@H](O)[C@H](N)C[C@H](N)[C@H]4O[C@@H]4O[C@@H](CN)[C@H](O)[C@@H](O)[C@@H]4N)[C@H](O)[C@@H]3O[C@@H]3O[C@H](CN)[C@H](O)[C@@H](O)[C@@H]3N)nn2)c1)C(N)=O (stereo in doubt) | 7.3 | 3 µM (≈ 5.2 µg/mL) | > 50 µM | 44 µM | > 50 µM | 56 µM | inactive | inactive | inactive | inactive | inactive | –
N=C(N)NCCC[C@@H](NC(=O)CCCNC(=O)c1cc(-c2cn(C[C@@H]3O[C@H](O[C@@H]4[C@@H](O)[C@H](N)C[C@H](N)[C@H]4O[C@@H]4O[C@@H](CN)[C@H](O)[C@@H](O)[C@@H]4N)[C@@H](O)[C@H]3O[C@@H]3O[C@H](CN)[C@H](O)[C@@H](O)[C@@H]3N)nn2)cc(-c2cn(C[C@H]3O[C@@H](O[C@@H]4[C@@H](O)[C@H](N)C[C@H](N)[C@H]4O[C@@H]4O[C@@H](CN)[C@H](O)[C@@H](O)[C@@H]4N)[C@H](O)[C@@H]3O[C@@H]3O[C@H](CN)[C@H](O)[C@@H](O)[C@@H]3N)nn2)c1)C(N)=O (stereo in doubt) | 5.3 | 1.6 µM (≈ 2.7 µg/mL) | > 50 µM | 56 µM | > 50 µM | 52 µM | inactive | inactive | inactive | inactive | inactive | Active
